In ChEMBL document CHEMBL2016482, “Synthesis and inhibitory effect of piperine derivates on monoamine oxidase” (Bioorg Med Chem Lett, 2012):

How the values were obtained:
[1] = target: T1, Amine oxidase [flavin-containing] A (Rattus norvegicus, UniProt P21396); assay: Inhibition of MAO-A in Sprague-Dawley rat brain homogenate using kynuramine as substrate preincubated for 10 mins measured by fluorimetric assay; format: tissue-based
T1 sequence (P21396 whole entry): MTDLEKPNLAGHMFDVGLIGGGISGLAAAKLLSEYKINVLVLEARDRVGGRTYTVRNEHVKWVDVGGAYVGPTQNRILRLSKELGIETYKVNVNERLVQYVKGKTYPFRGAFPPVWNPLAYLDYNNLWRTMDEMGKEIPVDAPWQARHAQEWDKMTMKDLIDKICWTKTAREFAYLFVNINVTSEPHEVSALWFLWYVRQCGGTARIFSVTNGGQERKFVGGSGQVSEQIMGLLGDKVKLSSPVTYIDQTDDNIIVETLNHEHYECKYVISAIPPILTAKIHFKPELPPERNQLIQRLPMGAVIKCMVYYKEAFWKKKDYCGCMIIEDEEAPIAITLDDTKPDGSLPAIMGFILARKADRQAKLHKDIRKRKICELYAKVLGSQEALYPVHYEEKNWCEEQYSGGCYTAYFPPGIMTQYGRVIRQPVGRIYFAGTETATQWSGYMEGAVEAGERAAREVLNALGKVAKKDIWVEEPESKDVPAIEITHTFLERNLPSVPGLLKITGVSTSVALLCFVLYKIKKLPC
How it was run: (§1)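 Rat brain homogenate was the enzyme source, with protein measured by Bradford against a BSA standard. Fluorometric MAO assay used kynuramine substrate in the presence of isoform-specific inhibitors. Test inhibitor was preincubated with homogenate for 10 min. IC50 came from plots of % residual activity relative to enzyme treated identically without inhibitor.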

Rattus norvegicus = species: Rattus norvegicus; assay: Selectivity ratio of IC50 for Sprague-Dawley rat MAO-A to IC50 for Sprague-Dawley rat MAO-B
[2] = target: T2, Amine oxidase [flavin-containing] B (Rattus norvegicus, UniProt P19643); assay: Inhibition of MAO-B in Sprague-Dawley rat brain homogenate using kynuramine as substrate preincubated for 10 mins measured by fluorimetric assay; format: tissue-based; how it was run: as §1
T2 sequence (P19643 whole entry): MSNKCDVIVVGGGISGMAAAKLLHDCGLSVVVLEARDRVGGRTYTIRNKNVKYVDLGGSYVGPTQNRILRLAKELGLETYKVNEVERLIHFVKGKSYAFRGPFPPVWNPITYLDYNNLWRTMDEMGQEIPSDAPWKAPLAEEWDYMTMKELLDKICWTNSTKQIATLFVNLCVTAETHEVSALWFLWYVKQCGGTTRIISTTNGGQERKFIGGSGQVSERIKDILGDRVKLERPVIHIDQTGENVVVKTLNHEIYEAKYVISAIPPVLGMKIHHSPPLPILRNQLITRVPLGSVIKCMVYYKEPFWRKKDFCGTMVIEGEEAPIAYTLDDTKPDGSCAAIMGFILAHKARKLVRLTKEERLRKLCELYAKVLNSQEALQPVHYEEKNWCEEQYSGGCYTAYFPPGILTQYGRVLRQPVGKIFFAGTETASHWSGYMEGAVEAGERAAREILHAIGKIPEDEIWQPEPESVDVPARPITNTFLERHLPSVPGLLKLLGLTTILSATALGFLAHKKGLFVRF

[3] = target: T2, Amine oxidase [flavin-containing] B; assay: Competitive inhibition of MAO-B in Sprague-Dawley rat brain homogenate by Lineweaver-Burk plot analysis; format: tissue-based
How it was run: (§2)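 Kinetic mode of the same homogenate kynuramine fluorometric assay. Reciprocal MAO activity was plotted against reciprocal kynuramine concentration (Lineweaver–Burk), each at three inhibitor levels including zero, run separately for MAO-A and MAO-B.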

[4] = target: T1, Amine oxidase [flavin-containing] A; assay: Competitive inhibition of MAO-A in Sprague-Dawley rat brain homogenate by Lineweaver-Burk plot analysis; format: tissue-based; how it was run: as §2

Structure (SMILES) | IC50 [1] [µM] | Ratio IC50 (Rattus norvegicus) | IC50 [2] [µM] | inhibition (INH) [3] | inhibition (INH) [4]
C(/C=C/c1ccc2c(c1)OCO2)=C\CN1CCCCC1 | > 100 |  | > 100 |  | 
CCCCNC(=O)CCCCc1ccc2c(c1)OCO2 | 16.1 | 4.59 | 3.5 |  | 
CCCNC(=O)CCCCc1ccc2c(c1)OCO2 | > 100 |  | > 100 |  | 
CCCCNC(=O)/C=C/C=C/c1ccc2c(c1)OCO2 | > 100 |  | 0.33 |  | 
COC(=O)/C=C/C=C/c1ccc2c(c1)OCO2 [METHYL PIPERATE] | 2.74 | 11.9 | 0.23 |  | 
O=C(CCCCc1ccc2c(c1)OCO2)N1CCCCC1 [TETRAHYDROPIPERINE] | > 100 |  | 1.97 |  | 
CN1CCN(C(=O)CCCCc2ccc3c(c2)OCO3)CC1 | > 100 |  | > 100 |  | 
O=C(C1C=CC(c2ccc3c(c2)OCO3)C(/C=C/c2ccc3c(c2)OCO3)C1C(=O)N1CCCCC1)N1CCCCC1 (stereo not drawn) | > 100 |  | > 100 |  | 
O=C(O)/C=C/C=C/c1ccc2c(c1)OCO2 [PIPERIC ACID] | 18.3 | 1.35 | 13.6 |  | 

The next lines start with the values.

IC50 [1] [µM] | Ratio IC50 (Rattus norvegicus) | IC50 [2] [µM] | inhibition (INH) [3] | inhibition (INH) [4] | Structure (SMILES)
5.57 | 4.53 | 1.23 |  |  | CCOC(=O)CCCCc1ccc2c(c1)OCO2
3.66 | 81.5 | 0.045 | Active | Active | CCCNC(=O)/C=C/C=C/c1ccc2c(c1)OCO2
0.404 | 1.55 | 0.26 |  |  | O=C(/C=C/C=C/c1ccc2c(c1)OCO2)N1CCCCC1 [PIPERINE]
0.8 | 0.51 | 1.57 |  |  | O=C(/C=C/C=C/c1ccc(O)c(O)c1)N1CCCCC1
5.21 | 2.98 | 1.75 |  |  | CCN(CC)C(=O)CCCCc1ccc2c(c1)OCO2
3.82 | 49 | 0.078 |  |  | CCN(CC)C(=O)/C=C/C=C/c1ccc2c(c1)OCO2
7.55 | 22.8 | 0.33 |  |  | CCOC(=O)/C=C/C=C/c1ccc2c(c1)OCO2
2.04 | 2.12 | 0.96 |  |  | CN1CCN(C(=O)/C=C/C=C/c2ccc3c(c2)OCO3)CC1
1.28 | 1.71 | 0.75 |  |  | CC(=O)Oc1ccc(/C=C/C=C/C(=O)N2CCCCC2)cc1OC(C)=O
3.17 | 1.76 | 1.8 |  |  | COC(=O)CCCCc1ccc2c(c1)OCO2
